From ChEMBL document CHEMBL5252672, “Inhibition of mitochondrial metabolism by (-)-jerantinine A: synthesis and biological studies in triple-negative breast cancer cells” (RSC Med Chem, 2023)
The source made the active and inactive calls. No cut-off for these calls is given here.

Legend:
MDA-MB-231 [1] = test: Antiproliferative activity against human MDA-MB-231 cells; assay type: functional, cell-based
Procedure, shortened: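 MDA-MB-231 cells grown in RPMI-1640 with 10% FBS at 37°C, 5% CO2. Seeded at 2000 cells/well, then exposed to graded compound concentrations, medium renewed every 2–3 days. On day 5, viability read by CyQUANT fluorescence (cellular DNA content).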

[2] = Cytotoxicity against vincristine-resistant human VJ-300 cells; assay type: functional, cell-based
[3] = Cytotoxicity against human MCF-10A cells; assay type: toxicity, cell-based
[4] = Effect on metabolism in human MDA-MB-231 cells assessed as reduction in carbamoyl aspartate level at 5 uM incubated for 16 hrs by LC-MS based metabolomics analysis; assay type: functional; parameters: scale not given: the % may be the effect or the level left
Procedure, shortened: (§1)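 MDA-MB-231 cells in RPMI-1640 plus 10% FBS, treated 16 h with DMSO vehicle or compound at 5 μM. Untargeted metabolic profiling followed, with normalized metabolite levels compared between treated and vehicle groups.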

[5] = Effect on metabolism in human MDA-MB-231 cells assessed as reduction in N-acetylaspartate level at 5 uM incubated for 16 hrs by LC-MS based metabolomics analysis; assay type: functional; parameters: scale not given: the % may be the effect or the level left; procedure, shortened: as §1
MDA-MB-231 [6] = test: Induction of ROS generation in human MDA-MB-231 cells at 2.5 to 40 uM incubated for 24 hrs by bioluminescence assay; assay type: functional, cell-based; conditions: dose 2.5-40 µM
Procedure, shortened: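 MDA-MB-231 cells stably carrying the lentiviral OxiLuc oxidative-stress reporter, sorted by FACS for mStrawberry. Plated at 5x10³ cells/well the day before, then given escalating doses for 24 h. Bioluminescence imaged on an IVIS Spectrum, and per-well photon flux quantified as photons/s/sr/cm².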

[7] = Effect on metabolism in human MDA-MB-231 cells assessed as reduction in argininosuccinic-acid level at 5 uM incubated for 16 hrs by LC-MS based metabolomics analysis; assay type: functional; parameters: scale not given: the % may be the effect or the level left; procedure, shortened: as §1
[8] = Inhibition of pyrimidine biosynthesis in human MDA-MB-231 cells assessed as fold increase in cytidine levels at 5 uM incubated for 16 hrs by LC-MS based metabolomics analysis; assay type: functional; procedure, shortened: as §1
T47D = test: Cytotoxicity against human T47D cells; assay type: functional, cell-based
MCF7 = test: Cytotoxicity against human MCF7 cells; assay type: functional, cell-based
MDA-MB-231 [9] = test: Effect on metabolism in human MDA-MB-231 cells assessed as reduction in intracellular aspartate level at 5 uM incubated for 16 hrs by LC-MS based metabolomics analysis; assay type: functional, cell-based; procedure, shortened: as §1
MDA-MB-231 [10] = test: Effect on metabolism in human MDA-MB-231 cells assessed as change in intracellular metabolite abundances at 5 uM incubated for 16 hrs by LC-MS based metabolomics analysis; assay type: functional, cell-based; procedure, shortened: as §1

Row | SMILES | IC50 (MDA-MB-231 [1]) [µM] | Activity (MDA-MB-231 [6]) | other results
1 | CC[C@]12C=CCN3CC[C@]4(C(=C(C(=O)OC)C1)Nc1cc(OC)c(OC(C)=O)cc14)[C@@H]32 [JERANTININE A ACETATE] | 2.6 |  | IC50 [2]: 0.83 µM; IC50 [3]: 18.8 µM
2 | CC[C@]12C=CCN3CC[C@]4(C(=C(C(=O)OC)C1)Nc1cc(OC)c(O)cc14)[C@@H]32 [JERANTININE A] | 1.92 | Active | Activity [4]: 90%; Activity [5]: 90%; Activity [7]: 90%; fold change (FC) [8]: 10; IC50 (T47D): 0.72 µM; IC50 (MCF7): 0.72 µM; IC50 [3]: 0.96 µM; Activity (MDA-MB-231 [9]): Active; Activity (MDA-MB-231 [10]): Active
3 | CC[C@]12C=CCN3CC[C@@]4(C5=CC(=O)C(OC)=CC5=NC4=C(C(=O)OC)C1)[C@@H]32 | 1.96 | inactive | 
4 | CC[C@]12C=CCN3CC[C@]4(C(=C(C(=O)OC)C1)Nc1ccccc14)[C@@H]32 [TABERSONINE] | 5.59 | inactive | 
5 | CC[C@]12C=CCN3CC[C@]4(C(=C(C(=O)OC)C1)Nc1cc(OC)c(OS(=O)(=O)F)cc14)[C@@H]32 | 3.72 | inactive | Activity (MDA-MB-231 [9]): inactive
6 | CC[C@]12C=CCN3CC[C@]4(C(=C(C(=O)OC)C1)Nc1ccc(OS(=O)(=O)F)cc14)[C@@H]32 | 6.17 | inactive | 
7 | CC[C@]12C=CCN3CC[C@]4(C(=C(C(=O)OC)C1)Nc1ccc(O)cc14)[C@@H]32 [MELODININE P] | 1.06 | Active | 
